Assay results from ChEMBL document CHEMBL1955865, “Synthesis of novel spirooxindole derivatives by one pot multicomponent reaction and their antimicrobial activity” (2012).
Converted amounts (≈) assume the structure as drawn. The source made the active and inactive calls. The rule behind the calls is not given here.

Key:
Salmonella typhimurium [1] = test: Antibacterial activity against Salmonella Typhimurium MTCC 1251 at 1000 ug/disc after 24 hrs by disc diffusion assay; assay type: functional, Salmonella enterica subsp. enterica serovar Typhimurium; conditions: Salmonella enterica, MTCC 1251, 24 h; read-out: IZ
Method in brief: (§1)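 Disc diffusion on Mueller Hinton agar. Cultures (about 10^4 CFU/ml) were swabbed on and dried 10 min. Discs loaded at 1000 µg/disc were left 30 min at room temperature for diffusion, with a solvent negative control. Plates were incubated 24 h at 37 °C. Inhibition zones were measured in mm, and the experiment was done twice.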

Klebsiella pneumoniae [2] = test: Antibacterial activity against Klebsiella pneumoniae MTCC 109 at 1000 ug/disc after 24 hrs by disc diffusion assay; assay type: functional; conditions: for zone of inhibition at 1000 µg/disc: MTCC 109, 24 h, read-out: IZ; method in brief: as §1
[3] = Antifungal activity against Malassezia pachydermatis at 1000 ug/disc after 48 hrs by disc diffusion assay; assay type: functional
Method in brief: (§2)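 Fungal disc diffusion with inoculum from SDA spores (filamentous) or SDB culture (yeast). Test cultures were swabbed on agar, and discs at 1000 µg/disc were left 30 min at room temperature, with a solvent negative control. Plates were incubated 48 h at 27 °C. Zone of inhibition was measured in mm, and the experiment was repeated twice.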

Klebsiella aerogenes [4] = test: Antibacterial activity against Enterobacter aerogenes MTCC 111 at 1000 ug/disc after 24 hrs by disc diffusion assay; assay type: functional; conditions: for zone of inhibition at 1000 µg/disc: MTCC 111, 24 h, read-out: IZ; method in brief: as §1
[5] = tested on: Salmonella enterica subsp. enterica serovar Paratyphi B; test: Antibacterial activity against Salmonella paratyphi B at 1000 ug/disc after 24 hrs by disc diffusion assay; assay type: functional; conditions: for zone of inhibition at 1000 µg/disc: read-out: IZ
Method in brief: (§3)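 Disc diffusion on Mueller Hinton agar. Bacteria were grown 24 h at 37 °C in MHB and diluted to about 10^4 CFU/ml, swabbed onto plates and dried 10 min. Discs were loaded at 1000 μg/disc and held 30 min at room temperature for diffusion. Solvent served as negative control. After 24 h at 37 °C, inhibition zones were read in mm; run twice.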

Botrytis cinerea [6] = test: Antifungal activity against Botrytis cinerea at 1000 ug/disc after 48 hrs by disc diffusion assay; assay type: functional; conditions: for zone of inhibition at 1000 µg/disc: read-out: IZ; method in brief: as §2
Micrococcus luteus [7] = test: Antibacterial activity against Micrococcus luteus at 1000 ug/disc after 24 hrs by disc diffusion assay; assay type: functional; conditions: read-out: IZ; method in brief: as §1
Proteus vulgaris [8] = test: Antibacterial activity against Proteus vulgaris MTCC 1771 at 1000 ug/disc after 24 hrs by disc diffusion assay; assay type: functional; conditions: for zone of inhibition at 1000 µg/disc: MTCC 1771, 24 h, read-out: IZ; method in brief: as §1
Staphylococcus aureus [9] = test: Antibacterial activity against methicillin-resistant Staphylococcus aureus at 1000 ug/disc after 24 hrs by disc diffusion assay; assay type: functional; conditions: for zone of inhibition at 1000 µg/disc: read-out: IZ; method in brief: as §3
Staphylococcus aureus [10] = test: Antibacterial activity against Staphylococcus aureus MTCC 96 at 1000 ug/disc after 24 hrs by disc diffusion assay; assay type: functional; conditions: for zone of inhibition at 1000 µg/disc: MTCC 96, 24 h, read-out: IZ; method in brief: as §1
Candida albicans [11] = test: Antifungal activity against Candida albicans MTCC 227 at 1000 ug/disc after 48 hrs by disc diffusion assay; assay type: functional; conditions: for zone of inhibition at 1000 µg/disc: MTCC 227, 48 h, read-out: IZ; method in brief: as §2
[12] = tested on: Salmonella enterica subsp. enterica serovar Paratyphi B; test: Antibacterial activity against Salmonella paratyphi B after 24 hrs by twofold serial dilution method; assay type: functional
Method in brief: (§4)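 Broth microdilution in MHB following the standard bacterial reference method. Compound was dissolved in DMSO (2%) and serially diluted two-fold from 1000 to 15.62 µg/ml in 96-well plates, with an inoculum of about 10^4 CFU/ml. Streptomycin and ciprofloxacin were positive controls. After 24 h at 37 °C, 5 µl of broth was subcultured on MHA. MIC was the lowest concentration without visible growth on agar.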

Candida albicans [13] = test: Antifungal activity against Candida albicans MTCC 227 after 48 to 72 hrs by twofold serial dilution method; assay type: functional
Method in brief: (§5)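 Broth two-fold serial dilution, 1000 to 15.62 µg/ml, with compound dissolved in 2% DMSO, in 96-well plates. Filamentous fungal spores came from 10-day SDA slants at 28 °C, and yeast from SDB grown 48 h at 28 °C. Incubation was 48-72 h at 28 °C. MIC was the lowest concentration with no visible fungal growth.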

Klebsiella aerogenes [14] = test: Antibacterial activity against Enterobacter aerogenes MTCC 111 after 24 hrs by twofold serial dilution method; assay type: functional; conditions: MTCC 111, 24 h
Method in brief: (§6)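 Bacteria grown in Mueller Hinton broth for 24 h at 37 °C and diluted to about 10^4 CFU/ml. Compound in 2% DMSO was serially diluted two-fold (1000 to 15.62 µg/ml) in medium in 96-well plates and inoculated. Plates were incubated 24 h at 37 °C. 5 µl of broth was spotted onto MHA, and MIC was taken as the lowest concentration with no visible growth on agar.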

Micrococcus luteus [15] = test: Antibacterial activity against Micrococcus luteus after 24 hrs by twofold serial dilution method; assay type: functional; method in brief: as §6
[16] = Antifungal activity against Malassezia pachydermatis after 48 to 72 hrs by twofold serial dilution method; assay type: functional; method in brief: as §5
Staphylococcus aureus [17] = test: Antibacterial activity against methicillin-resistant Staphylococcus aureus after 24 hrs by twofold serial dilution method; assay type: functional; method in brief: as §4
Salmonella typhimurium [18] = test: Antibacterial activity against Salmonella Typhimurium MTCC 1251 after 24 hrs by two-fold serial dilution method; assay type: functional, Salmonella enterica subsp. enterica serovar Typhimurium; conditions: Salmonella enterica, MTCC 1251, 24 h; method in brief: as §6
Proteus vulgaris [19] = test: Antibacterial activity against Proteus vulgaris MTCC 1771 after 24 hrs by twofold serial dilution method; assay type: functional; conditions: MTCC 1771, 24 h; method in brief: as §6
Botrytis cinerea [20] = test: Antifungal activity against Botrytis cinerea after 48 to 72 hrs by twofold serial dilution method; assay type: functional; method in brief: as §5
Klebsiella pneumoniae [21] = test: Antibacterial activity against Klebsiella pneumoniae MTCC 109 after 24 hrs by twofold serial dilution method; assay type: functional; conditions: MTCC 109, 24 h; method in brief: as §6
Staphylococcus aureus [22] = test: Antibacterial activity against Staphylococcus aureus MTCC 96 after 24 hrs by twofold serial dilution method; assay type: functional; conditions: MTCC 96, 24 h; method in brief: as §6

SMILES	zone of inhibition at 1000 µg/disc (Salmonella typhimurium [1]) [mm]	zone of inhibition at 1000 µg/disc (Klebsiella pneumoniae [2]) [mm]	inhibition zone (IZ) [3]	zone of inhibition at 1000 µg/disc (Klebsiella aerogenes [4]) [mm]	zone of inhibition at 1000 µg/disc [5] [mm]	zone of inhibition at 1000 µg/disc (Botrytis cinerea [6]) [mm]	zone of inhibition at 1000 µg/disc (Micrococcus luteus [7]) [mm]	zone of inhibition at 1000 µg/disc (Proteus vulgaris [8]) [mm]	zone of inhibition at 1000 µg/disc (Staphylococcus aureus [10]) [mm]	zone of inhibition at 1000 µg/disc (Candida albicans [11]) [mm]	zone of inhibition at 1000 µg/disc (Staphylococcus aureus [9]) [mm]	inhibition zone (IZ) [5]	further results
CN1CC2=C(C(=O)c3ccccc3C2=O)C12C(=O)c1ccccc1C2=O	10	9	inactive	8	9	9	8	8	9	–	–	–	inhibition zone (IZ) (Staphylococcus aureus [9]): inactive; inhibition zone (IZ) (Candida albicans [11]): inactive
C#CCN1C(=O)C2(C3=C(C(=O)c4ccccc4C3=O)C3CCCN32)c2ccccc21 (stereo not given)	9	–	inactive	–	8	9	9	8	–	8	–	–	inhibition zone (IZ) (Klebsiella pneumoniae [2]): inactive; inhibition zone (IZ) (Klebsiella aerogenes [4]): inactive; inhibition zone (IZ) (Staphylococcus aureus [9]): inactive; inhibition zone (IZ) (Staphylococcus aureus [10]): inactive
CN1C(=O)C2(C3=C(CN2C)C(=O)c2ccccc2C3=O)c2ccccc21 (stereo not given)	14	18	11 mm	10	11	8	12	10	13	9	10	–	MIC [12]: 250 µg/mL (≈ 726 µM); MIC (Candida albicans [13]): 250 µg/mL (≈ 726 µM); MIC (Klebsiella aerogenes [14]): 125 µg/mL (≈ 363 µM); MIC (Micrococcus luteus [15]): 125 µg/mL (≈ 363 µM); MIC [16]: 125 µg/mL (≈ 363 µM); MIC (Staphylococcus aureus [17]): 250 µg/mL (≈ 726 µM); MIC (Salmonella typhimurium [18]): 125 µg/mL (≈ 363 µM); MIC (Proteus vulgaris [19]): 125 µg/mL (≈ 363 µM); MIC (Botrytis cinerea [20]): 250 µg/mL (≈ 726 µM); MIC (Klebsiella pneumoniae [21]): 31.2 µg/mL (≈ 90.7 µM); MIC (Staphylococcus aureus [22]): 62.5 µg/mL (≈ 181 µM)
O=C(O)c1cn(C2CC2)c2cc(N3CCNCC3)c(F)cc2c1=O [CIPROFLOXACIN]	–	–	–	–	–	–	–	–	–	–	–	–	MIC [12]: 6.25 µg/mL (≈ 18.9 µM); MIC (Klebsiella aerogenes [14]): < 0.78 µg/mL; MIC (Micrococcus luteus [15]): > 100 µg/mL; MIC (Staphylococcus aureus [17]): > 100 µg/mL; MIC (Salmonella typhimurium [18]): > 100 µg/mL; MIC (Proteus vulgaris [19]): < 0.78 µg/mL; MIC (Klebsiella pneumoniae [21]): < 0.78 µg/mL; MIC (Staphylococcus aureus [22]): < 0.78 µg/mL
CN1C(=O)C2(C3=C(C(=O)c4ccccc4C3=O)C3CCCN32)c2ccccc21 (stereo not given)	11	9	10 mm	9	–	8	9	8	10	10	8	inactive	–
OC(Cn1cncn1)(Cn1cncn1)c1ccc(F)cc1F [FLUCONAZOLE]	–	–	–	–	–	–	–	–	–	–	–	–	MIC (Candida albicans [13]): > 100 µg/mL; MIC [16]: 12.5 µg/mL (≈ 40.8 µM); MIC (Botrytis cinerea [20]): inactive
O=C1C2=C(C(=O)c3ccccc31)C1(C(=O)N(Cc3ccccc3)c3ccccc31)N1CCCC21 (stereo not given)	9	8	9 mm	8	–	–	9	10	10	8	8	inactive	inhibition zone (IZ) (Botrytis cinerea [6]): inactive
C=CCN1C(=O)C2(C3=C(C(=O)c4ccccc4C3=O)C3CCCN32)c2ccccc21 (stereo not given)	9	–	inactive	–	–	–	9	–	8	–	–	inactive	inhibition zone (IZ) (Klebsiella pneumoniae [2]): inactive; inhibition zone (IZ) (Klebsiella aerogenes [4]): inactive; inhibition zone (IZ) (Botrytis cinerea [6]): inactive; inhibition zone (IZ) (Proteus vulgaris [8]): inactive; inhibition zone (IZ) (Staphylococcus aureus [9]): inactive; inhibition zone (IZ) (Candida albicans [11]): inactive
CN1CC2=C(C(=O)c3ccccc3C2=O)C12C(=O)Nc1ccc(Cl)cc12 (stereo not given)	11	13	10 mm	10	13	8	12	10	14	9	11	–	–
CC(=O)N1CCN(c2ccc(OCC3COC(Cn4ccnc4)(c4ccc(Cl)cc4Cl)O3)cc2)CC1 (stereo not given) [KETOCONAZOLE]	–	–	28 mm	–	–	–	–	–	–	22	–	–	MIC (Candida albicans [13]): 25 µg/mL (≈ 47 µM); MIC [16]: 15 µg/mL (≈ 28.2 µM); inhibition zone (IZ) (Botrytis cinerea [6]): inactive; MIC (Botrytis cinerea [20]): 25 µg/mL (≈ 47 µM)
O=C1C2=C(C(=O)c3ccccc31)C1(C(=O)Nc3ccc(Cl)cc31)N1CCCC21 (stereo not given)	10	11	9 mm	9	–	–	10	9	12	–	9	inactive	inhibition zone (IZ) (Botrytis cinerea [6]): inactive; inhibition zone (IZ) (Candida albicans [11]): inactive
CN1CC2=C(C(=O)c3ccccc3C2=O)C12C(=O)N(Cc1ccccc1)c1ccccc12 (stereo not given)	9	10	9 mm	8	8	10	9	8	9	8	8	–	–
Cc1ccc2c(c1)C1(C(=O)N2)C2=C(C(=O)c3ccccc3C2=O)C2CCCN21 (stereo not given)	11	10	9 mm	9	8	9	11	9	10	–	8	–	inhibition zone (IZ) (Candida albicans [11]): inactive
C=CCN1C(=O)C2(C3=C(CN2C)C(=O)c2ccccc2C3=O)c2ccccc21 (stereo not given)	11	9	9 mm	9	–	8	10	8	11	9	9	inactive	–
CN1CC2=C(C(=O)c3ccccc3C2=O)C12C(=O)c1cccc3cccc2c13 (stereo not given)	10	9	8 mm	–	–	9	8	8	9	8	–	inactive	inhibition zone (IZ) (Klebsiella aerogenes [4]): inactive; inhibition zone (IZ) (Staphylococcus aureus [9]): inactive
